In the library only some 1.5% were active in any assay of this set; here they are far more common.
CXCR6 inh: inhibitors of human CXCR6 receptor. O00574. CHO-K1 PathHunter CXCR6 beta-arrestin, luminescence. inhibition, % at 20 µM. 360,000 compounds, 0.36% hits; in the data active = inhibition above about 34%, passing the limit was not always enough;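 also: antagonist mode with CXCL16 agonist at 10 nM final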
APJ agonist: activates the human apelin receptor APJ. P35414. CHO-K1 APJ PathHunter beta-arrestin, luminescence; 0% DMSO wells, 100% apelin. activation, % at 20 µM. 330,000 compounds, 0.11% hits;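 active = activation more than six SD over the plate average, tested at 20 µM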
Target sequence (P35414 whole entry, looked up): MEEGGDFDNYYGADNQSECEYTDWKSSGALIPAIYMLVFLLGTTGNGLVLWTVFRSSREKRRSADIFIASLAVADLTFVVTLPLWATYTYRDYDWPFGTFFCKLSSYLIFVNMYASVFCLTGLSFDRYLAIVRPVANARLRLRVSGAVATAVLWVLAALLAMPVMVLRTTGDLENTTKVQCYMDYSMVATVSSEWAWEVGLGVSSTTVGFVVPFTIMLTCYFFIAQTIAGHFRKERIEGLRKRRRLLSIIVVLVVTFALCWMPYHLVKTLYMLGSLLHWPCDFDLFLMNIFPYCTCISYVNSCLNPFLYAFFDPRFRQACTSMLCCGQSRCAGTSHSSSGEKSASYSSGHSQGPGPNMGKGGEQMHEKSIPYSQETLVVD
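assay system = CHO-K1 APJ beta-arrestin complementation cell line | input = cell density 1000 per well | dosing = compound 20 µM once, DMSO 1% | timing = compound 90 min 25 °C, reagent 1 h | measured by = luminescence from split beta-galactosidase complementation, Galacton Star/Emerald II substrate | read-out basis = APJ agonist activity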
EBI2 block: EBI2 (human) antagonism | EBI2 beta-arrestin recruitment, luminescence, 7a,25-OHC stimulated | inhibition, % at 5 µM | 360,000 compounds, 0.81% hits; in the data active = inhibition above about 38%;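 also: enzyme fragment complementation signal reports receptor beta-arrestin coupling in cells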
CCR6 antag: blocks CCL20-driven beta-arrestin recruitment at human CCR6; CHO-K1 CCR6 PathHunter beta-arrestin, luminescence, CCL20-stimulated; inhibition, % at 20 µM; 340,000 compounds, 0.49% hits; AID 493098;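 active = compounds whose inhibition of the agonist-driven luminescence signal at 20 µM reaches about 50%, limit read from the data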;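 also: cells stimulated with CCL20 at 14 nM final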
APJ antagonist: blocks the human apelin receptor APJ; P35414; CHO-K1 APJ beta-arrestin complementation, luminescence; inhibition, % at 20 µM; 330,000 compounds, 0.32% hits; AID 2521;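 active = inhibition above about 40% at 20 µM, limit read from the data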;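 also: cells challenged with 10 nM apelin-13 agonist together with compound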
EBI2 conf: confirmation of human EBI2 receptor antagonists. shares compounds with EBI2 block. EBI2 beta-arrestin luminescence, 7a,25-OHC antagonism. inhibition, % at 5 µM. 2,400 compounds, 29% hits. AID 651997;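 active = inhibition of at least 50%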
EBI2 agonist: activates EBI2, counter-screen for EBI2 antagonists. EBI2-expressing cells, agonist mode, luminescence, 60 min; 0% vehicle, 100% 7α,25-dihydroxycholesterol control. activation, % at 5 µM. shares compounds with EBI2 block. 2,400 tested, under 10 active;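 active = activation of at least 50%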
bGal counter: counter-screen for EBI2 antagonists: E. coli beta-galactosidase inhibition; shares compounds with EBI2 block; 2,400 compounds, 1% hits; inhibition, % at 5 µM; purified beta-galactosidase, luminescent Galacton Star, 15 min;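 active = replicate-average signal at least 3 plate SD below neutral wells, shown as high inhibition, flagging enzyme-inhibiting false positives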;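 also: higher means stronger loss of beta-gal luminescence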
Numbers stand for hits.

`O=C(/C=C/c1ccc(F)cc1)NNC(=O)CCN1CCN(Cc2ccccc2)CC1` gave CXCR6 inh inactive, APJ agonist inactive, EBI2 block 42, CCR6 antag inactive, APJ antagonist inactive, EBI2 conf inactive, EBI2 agonist inactive and bGal counter inactive.
Screening CCCCN1C(=O)C(CC(=O)NCc2ccco2)CC(C(=O)N2CCOCC2)=C1C (stereo not drawn) returned CXCR6 inh inactive and EBI2 block inactive.
CCN(CC(=O)NCc1ccc(Cl)cc1)C(=O)/C=C/c1ccc(C#N)cc1 was read as CXCR6 inh inactive, APJ agonist inactive, EBI2 block 51, CCR6 antag inactive, APJ antagonist inactive, EBI2 conf inactive, EBI2 agonist inactive and bGal counter inactive.
For COc1ccc(NC(=O)C2(C)Cc3c(-c4ccc(N(C)C)cc4)ccnc3O2)cc1 (stereo not drawn) the results were CXCR6 inh inactive and EBI2 block inactive.
COc1ccc(C(c2nnnn2-c2ccc(OC)cc2)N2CCN(C/C=C/c3ccccc3)CC2)cc1 (stereo not drawn) was read as CXCR6 inh inactive, EBI2 block 63.0, EBI2 conf inactive, EBI2 agonist inactive and bGal counter inactive.
`C[C@@H]1CN([C@H](C)CO)S(=O)(=O)c2ccc(C#Cc3ccccc3F)cc2O[C@@H]1CN(C)C(=O)Cc1ccccc1` gave CXCR6 inh inactive, EBI2 block 72, EBI2 conf 79, EBI2 agonist inactive and bGal counter inactive.
`Cc1cccc(C)c1NC(=S)N(CCc1ccncc1)C(C)C` gave CXCR6 inh inactive, APJ agonist inactive, EBI2 block inactive, CCR6 antag inactive and APJ antagonist inactive.
For CC(=O)C1=CCC(c2cccc(Cl)c2)N(S(=O)(=O)c2ccc(C)cc2)C1 (stereo not drawn) the results were CXCR6 inh inactive and EBI2 block inactive.
For COC(=O)c1cc2c(C)nn(-c3ccccc3)c2s1 the results were CXCR6 inh inactive, APJ agonist inactive, EBI2 block inactive, CCR6 antag inactive and APJ antagonist inactive.
For CCn1c(SCc2ccc(Cl)cc2Cl)nc2nc3c(cc2c1=O)CCCC3 the results were CXCR6 inh inactive, APJ agonist inactive, EBI2 block 62.8, CCR6 antag inactive, APJ antagonist inactive, EBI2 conf inactive, EBI2 agonist inactive and bGal counter inactive.
Screening CCOC(=O)c1ccc(-c2ccc(/C=N/NC(=O)Cc3nnc(N)s3)o2)cc1 returned CXCR6 inh inactive, APJ agonist inactive, EBI2 block inactive, CCR6 antag inactive and APJ antagonist inactive.
Screening Cc1ccc(OCC(=O)Nc2ccc(N3CCOCC3)cc2)cc1 returned CXCR6 inh inactive, APJ agonist inactive, EBI2 block inactive, CCR6 antag inactive and APJ antagonist inactive.
C/C(=N\NC(N)=S)c1ccccc1 was read as CXCR6 inh inactive, APJ agonist inactive, EBI2 block inactive, CCR6 antag inactive and APJ antagonist inactive.
CCS(=O)(=O)N1Cc2ccccc2CC1C(=O)Nc1nc2ccccc2[nH]1 (stereo not drawn) was read as CXCR6 inh inactive, APJ agonist inactive, EBI2 block inactive, CCR6 antag inactive and APJ antagonist inactive.
Screening COc1ccc(COC(=O)C2CCN(C(=O)c3ccc(Cl)cc3)CC2)cc1F returned CXCR6 inh inactive, APJ agonist inactive, EBI2 block 49, CCR6 antag inactive, APJ antagonist inactive, EBI2 conf inactive, EBI2 agonist inactive and bGal counter inactive.
COc1cc(NC(=O)c2ccc(-c3cccnc3)c3ccoc23)cc(OC)c1OC was read as CXCR6 inh inactive and EBI2 block inactive.
`CC(C)CCNC(=O)C1(C)CCN1Cc1ccc2ccccc2c1` (stereo not drawn) gave CXCR6 inh inactive and EBI2 block inactive.
For CN(C)c1ccnc2sc3c(SCc4ccc(Cl)cc4)ncnc3c12 the results were CXCR6 inh inactive, APJ agonist inactive, EBI2 block 54, CCR6 antag inactive, APJ antagonist inactive, EBI2 conf inactive, EBI2 agonist inactive and bGal counter inactive.
For CC(C)NC(=O)C1(C)CCN1C(=O)C(c1ccccc1)c1ccccc1 (stereo not drawn) the results were CXCR6 inh inactive and EBI2 block inactive.
Screening CCN(CC(=O)NCc1ccc(Cl)cc1)C(=O)/C=C/c1ccccc1 returned CXCR6 inh inactive, APJ agonist inactive, EBI2 block 76, CCR6 antag inactive, APJ antagonist inactive, EBI2 conf inactive, EBI2 agonist inactive and bGal counter inactive.
`CN(C)C(CNC(=O)C1CCN(C(=O)/C=C/c2ccccc2)CC1)c1ccccc1` (stereo not drawn) gave CXCR6 inh inactive, APJ agonist inactive, EBI2 block 72, CCR6 antag inactive, APJ antagonist inactive, EBI2 conf inactive, EBI2 agonist inactive and bGal counter inactive.
Screening CS(=O)(=O)N(CC(=O)N1CCOCC1)c1cc(C(F)(F)F)ccc1Cl returned CXCR6 inh inactive, APJ agonist inactive, EBI2 block inactive, CCR6 antag inactive and APJ antagonist inactive.
`O=C(c1cc2c(ccc3ccccc32)o1)N1CCCCC1` gave CXCR6 inh inactive, APJ agonist inactive, EBI2 block 51, CCR6 antag inactive, APJ antagonist inactive, EBI2 conf inactive, EBI2 agonist inactive and bGal counter inactive.
For C#Cc1cccc(NC(=O)c2ccc3c(c2)C(=O)N(Cc2cccnc2)C3=O)c1 the results were CXCR6 inh inactive, APJ agonist inactive, EBI2 block 45, CCR6 antag inactive, APJ antagonist inactive, EBI2 conf inactive, EBI2 agonist inactive and bGal counter inactive.
For CCCCC(=O)NS(=O)(=O)c1ccc(N=NN2CCOCC2)cc1 the results were CXCR6 inh inactive, APJ agonist inactive, EBI2 block inactive, CCR6 antag inactive and APJ antagonist inactive.
For CCOC(=O)c1ccc(NC(=O)c2ccc(C)c(S(=O)(=O)N3CCOCC3)c2)cc1 the results were CXCR6 inh inactive, APJ agonist inactive, EBI2 block inactive, CCR6 antag inactive and APJ antagonist inactive.
COc1cc2c(cc1OC)C(C)=NCC2 was read as CXCR6 inh inactive, APJ agonist inactive, EBI2 block inactive, CCR6 antag inactive and APJ antagonist inactive.

Compound activity as filed in PubChem.
